Laboratory results: ChEMBL document CHEMBL1121917, “Structure--activity relationships in a broad-spectrum anthelmintic series. Acid chloride phenylhydrazones. 1. Aryl substitutions and chloride variations” (1981)

Experiments:
[1] = species on record: Mus musculus; experiment: Percent clearance of Nematospiroides dubius from mouse after oral treatment of 7.5 mg/mouse/day; type: functional
In short: (§1)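 Mice naturally carrying Syphacia obvelata were experimentally infected with Nematospiroides dubius and Hymenolepis nana, then grouped after a 2-week prepatency. Finely ground compound was suspended in aqueous 0.10% carboxymethylcellulose, 0.04% polysorbate 80 and 0.0042% polyparaben, and 0.1 mL was given orally by cannula once daily for 4 days to five mice. Necropsy followed 2 days later, scoring presence or absence of each parasite. Control clearance was subtracted from the treated clearance.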

[2] = species on record: Mus musculus; experiment: Percent clearance of Syphacaia obvelata from mouse after oral treatment of 7.5 mg/mouse/day; type: functional; in short: as §1
[3] = system: Ovis aries; experiment: Percent reduction in Haemonchus eggs per gram, after treatment of 150 mg/kg dose of compound perorally; Toxic; settings: Egg
[4] = species on record: Mus musculus; experiment: Percent clearance of Syphacaia obvelata from mouse after oral treatment of 1.87 mg/mouse/day; type: functional; in short: as §1
[5] = species on record: Mus musculus; experiment: Percent clearance of Nematospiroides dubius from mouse after oral treatment of 1.87 mg/mouse/day; type: functional; in short: as §1
[6] = system: Ovis aries; experiment: Percent reduction in Cooperia eggs per gram, after treatment with 100 mg/kg dose of compound perorally in sheep; type: functional, Egg; settings: route oral
In short: (§2)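 Naturally parasitized lambs received compound orally, either as the aqueous suspension by stomach tube or as finely ground powder in gelatin capsules by balling gun. Activity was judged by the clinical test method, as a significant decrease in posttreatment helminth egg counts.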

[7] = species on record: Canis familiaris; experiment: Percent reduction in Toxascaris eggs per gram, after oral treatment of 100 mg/dog dose of compound in a single treatment; type: functional, Canis lupus familiaris, Egg
In short: (§3)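 Dogs naturally infected with Toxascaris leonina were experimentally infected with mixed Ancylostoma caninum and Uncinaria stenocephala larvae. Finely ground compound was given orally in gelatin capsules. Three egg count determinations were made before and three after treatment in each experiment.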

[8] = system: Ovis aries; experiment: Percent reduction in Strongyloides eggs per gram, after treatment with 100 mg/kg dose of compound perorally in sheep; type: functional, Egg; settings: route oral
In short: (§4)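 Naturally parasitized lambs, dosed orally either with a suspension by stomach tube or with finely ground compound in gelatin capsules by balling gun. Activity was scored by the clinical test method, meaning a significant fall in helminth egg counts after treatment.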

[9] = species on record: Canis familiaris; experiment: Percent reduction in Uncinaria eggs per gram, after oral treatment of 100 mg/dog dose of compound in a single treatment; type: functional, Canis lupus familiaris, Egg; in short: as §3
[10] = system: Ovis aries; experiment: Percent reduction in Oesophagostomum eggs per gram, after treatment with 100 mg/kg dose of compound perorally in sheep; type: functional, Egg; settings: route oral
In short: (§5)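 Naturally parasitized lambs were dosed orally at the stated mg/kg. Dosing was either as a suspension of finely ground compound by stomach tube, or as ground compound weighed into gelatin capsules and given by balling gun. Activity was scored by the clinical test method: the decrease in posttreatment helminth eggs per gram.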

[11] = system: Ovis aries; experiment: Percent reduction in Trichostrongylus eggs per gram, after treatment with 100 mg/kg dose of compound perorally in sheep; type: functional, Egg; settings: route oral; in short: as §4
[12] = system: Ovis aries; experiment: Percent reduction in Trichuris eggs per gram, after treatment with 100 mg/kg dose of compound perorally in sheep; type: functional, Egg; settings: route oral; in short: as §4
[13] = species on record: Canis familiaris; experiment: Percent reduction in Ancylostoma eggs per gram, after oral treatment of 100 mg/dog dose of compound in a single treatment; type: functional, Canis lupus familiaris, Egg
In short: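 Dogs naturally infected with Toxascaris leonina were experimentally infected with mixed Ancylostoma caninum and Uncinaria stenocephala larvae. Finely ground compound was given orally in gelatin capsules. Fecal egg counts were taken three times before and three times after treatment, and activity was taken as the fall in egg counts.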

[14] = system: Ovis aries; experiment: Percent reduction in Ostertagia eggs per gram, after treatment with 100 mg/kg dose of compound perorally in sheep; type: functional, Egg; settings: route oral; in short: as §5
[15] = system: Ovis aries; experiment: Percent reduction in Haemonchus eggs per gram, after treatment with 100 mg/kg dose of compound perorally in sheep; type: functional, Egg; settings: route oral; in short: as §2
[16] = species on record: Mus musculus; experiment: Percent clearance of Nematospiroides dubius from mouse after oral treatment of 0.47 mg/mouse/day; type: functional; in short: as §1
[17] = species on record: Mus musculus; experiment: Percent clearance of Syphacaia obvelata from mouse after oral treatment of 0.47 mg/mouse/day; type: functional; in short: as §1
[18] = species on record: Mus musculus; experiment: Percent clearance of Nematospiroides dubius from mouse after oral treatment of 3.75 mg/mouse/day; type: functional; in short: as §1
[19] = species on record: Canis familiaris; experiment: Percent reduction in Uncinaria eggs per gram, after oral treatment of 200 mg/dog dose of compound in a single treatment; type: functional, Canis lupus familiaris, Egg; in short: as §3
[20] = species on record: Mus musculus; experiment: Percent clearance of Syphacaia obvelata from mouse after oral treatment of 3.75 mg/mouse/day; type: functional; in short: as §1
[21] = species on record: Mus musculus; experiment: Percent clearance of Nematospiroides dubius from mouse after oral treatment of 0.32 mg/mouse/day; type: functional; in short: as §1
[22] = species on record: Mus musculus; experiment: Percent clearance of Syphacaia obvelata from mouse after oral treatment of 0.32 mg/mouse/day; type: functional; in short: as §1
[23] = species on record: Mus musculus; experiment: Percent clearance of Hymenolepis nana from mouse after oral treatment of 7.5 mg/mouse/day; type: functional; in short: as §1
[24] = species on record: Canis familiaris; experiment: percent reduction in Uncinaria eggs per gram, after oral treatment of 50 mg/dog dose of compound in a single treatment; type: functional, Canis lupus familiaris, Egg; in short: as §3
[25] = species on record: Canis familiaris; experiment: percent reduction in Toxascaris eggs per gram, after oral treatment of 50 mg/dog dose of compound in a single treatment; type: functional, Canis lupus familiaris, Egg; in short: as §3
[26] = species on record: Canis familiaris; experiment: percent reduction in Ancylostoma eggs per gram, after oral treatment of 100 mg/dog dose of compound in a single treatment; type: functional, Canis lupus familiaris, Egg; in short: as §3
[27] = system: Ovis aries; experiment: Percent reduction in Haemonchus eggs per gram, after treatment of 100 mg/kg dose of compound perorally in sheep; Toxic; type: functional, organism-based; design: dose 100 mg/kg; settings: Egg; in short: as §2
[28] = system: Ovis aries; experiment: Percent reduction in Oesophagostomum eggs per gram, after oral treatment of 100 mg/kg dose of compound perorally in sheep; type: functional, Egg; in short: as §5
[29] = system: Ovis aries; experiment: Percent reduction in Trichuris eggs per gram, after oral treatment of 100 mg/kg dose of compound perorally in sheep; type: functional, Egg
[30] = system: Ovis aries; experiment: Percent reduction in Nematodirus eggs per gram, after oral treatment of 100 mg/kg dose of compound perorally in sheep; type: functional, Egg; in short: as §5
[31] = system: Ovis aries; experiment: Percent reduction in Strongyloides eggs per gram, after oral treatment of 100 mg/kg dose of compound perorally in sheep; type: functional, Egg; in short: as §4
[32] = system: Ovis aries; experiment: Percent reduction in Ostertagia eggs per gram, after oral treatment of 100 mg/kg dose of compound perorally in sheep; type: functional, Egg; in short: as §5
[33] = system: Ovis aries; experiment: Percent reduction in Trichostrongylus eggs per gram, after oral treatment of 100 mg/kg dose of compound perorally in sheep; type: functional, Egg; in short: as §4
[34] = system: Ovis aries; experiment: Percent reduction in Haemonchus eggs per gram, after oral treatment of 100 mg/kg dose of compound perorally in sheep; type: functional, Egg; in short: as §2

SMILES: Cc1cc(Cl)ccc1N/N=C(\Cl)c1ccccc1
- Parasite_Clearance [1]: 0%
- Parasite_Clearance [2]: 0%

SMILES: Cl/C(=N\Nc1ccccc1)c1cccc(Cl)c1
- Reduction [3]: Toxic
- Parasite_Clearance [4]: 100%
- Parasite_Clearance [5]: 100%

SMILES: Cl/C(=N\Nc1ccccc1)c1ccccc1Cl
- Parasite_Clearance [4]: 20%
- Parasite_Clearance [5]: 40%

SMILES: O=[N+]([O-])c1ccc(/C(Cl)=N/Nc2ccccc2)c(Cl)c1
- Parasite_Clearance [1]: 0%
- Parasite_Clearance [2]: 0%

SMILES: Cc1ccccc1/C(Cl)=N/Nc1c(Cl)cc(Cl)cc1Cl
- Reduction [6]: 33%
- Reduction [7]: 100%
- Reduction [8]: 85%
- Reduction [9]: 20%
- Reduction [10]: 11%
- Reduction [11]: 14%
- Reduction [12]: 0%
- Reduction [13]: 0%
- Reduction [14]: 67%
- Reduction [15]: 85%

SMILES: CC(C)c1ccc(/C(Cl)=N/Nc2ccccc2)cc1
- Parasite_Clearance [16]: 0%
- Parasite_Clearance [17]: 0%

SMILES: Cl/C(=N\Nc1c(Cl)cc(Cl)cc1Cl)c1cccc(Cl)c1
- Parasite_Clearance [1]: 50%
- Parasite_Clearance [2]: 100%

SMILES: Cl/C(=N\Nc1ccccc1)c1ccc(Cl)cc1Cl
- Parasite_Clearance [16]: 0%
- Parasite_Clearance [17]: 0%

SMILES: Cc1cc(/C(Cl)=N/Nc2ccccc2)ccc1[N+](=O)[O-]
- Parasite_Clearance [18]: 80%
- Reduction [19]: 55%
- Reduction [9]: 0%
- Parasite_Clearance [20]: 100%

SMILES: Cc1ccccc1N/N=C(\Cl)c1ccccc1
- Parasite_Clearance [16]: 100%
- Parasite_Clearance [17]: 0%

SMILES: Cl/C(=N\Nc1cc(Cl)c(Cl)cc1Cl)c1ccccc1
- Parasite_Clearance [18]: 0%
- Parasite_Clearance [20]: 33%

SMILES: Cl/C(=N\Nc1ccc(Br)cc1Br)c1ccccc1
- Parasite_Clearance [21]: 0%
- Parasite_Clearance [22]: 0%

SMILES: Cl/C(=N\Nc1c(Cl)cc(Cl)cc1Cl)c1ccc(Br)cc1
- Parasite_Clearance [18]: 0%
- Parasite_Clearance [20]: 40%

SMILES: Cl/C(=N\Nc1c(Cl)cc(Cl)cc1Cl)c1c(Cl)cccc1Cl
- Parasite_Clearance [1]: 0%
- Parasite_Clearance [23]: 0%

SMILES: Cl/C(=N\Nc1ccccc1)c1ccc(Cl)c(Cl)c1
- Parasite_Clearance [1]: 100%

SMILES: Cl/C(=N\Nc1cc(Cl)cc(Cl)c1)c1ccccc1
- Reduction [8]: 45%
- Reduction [24]: 57%
- Reduction [10]: 0%
- Reduction [11]: 100%
- Reduction [12]: 100%
- Reduction [25]: 40%
- Reduction [14]: 100%
- Reduction [15]: 97%

SMILES: Cl/C(=N\Nc1c(Cl)cc(Cl)cc1Cl)c1ccc(Cl)c(Cl)c1
- Parasite_Clearance [1]: 0%
- Parasite_Clearance [23]: 0%

SMILES: Cl/C(=N\Nc1ccc(Cl)c(Cl)c1)c1ccccc1
- Reduction [7]: 0%
- Reduction [9]: 0%
- Reduction [26]: 0%
- Reduction [27]: Toxic

SMILES: Cl/C(=N\Nc1ccc(Cl)cc1)c1ccccc1
- Parasite_Clearance [16]: 100%
- Parasite_Clearance [17]: 80%

SMILES: Cl/C(=N\Nc1ccccc1)c1ccc(Cl)cc1
- Reduction [28]: 100%
- Reduction [29]: 0%
- Reduction [30]: 100%
- Reduction [31]: 100%
- Reduction [32]: 100%
- Reduction [33]: 99%
- Reduction [34]: 100%
